Measurements as given in PubChem BioAssay.
Unmarked numbers belong to inactive results. Inconclusive results are not listed. Calls of active or inactive are those of the source.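 Rule for the calls, unless noted: active = cell viability at or below a set limit in both duplicate runs, the limit being the all-compound median minus 4 SD (cut at about 23% in these data, passing the limit was not always enough); inconclusive = no clear call, values can overlap the other calls; inactive = the rest.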

Experiments:
[1] = OD615 S. cerevisiae growth inhibition, permissive medium, pilot counter-assay, permissive growth control for S. cerevisiae lifespan shortening project (AID 705;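 active = growth inhibition above 25% in both replicates, a cutoff set 3 SD above the mean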); details: OD615, 24 h, at 10 µM, active compounds read high
In short: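 Material: engineered DeaD yeast; compound dosing: one dose 10 µM, DMSO 0.25% final; measure: yeast growth inhibition indicated by reduced 24 h OD615; detection: OD615 turbidity read; incubation: cells pre-grown 4 h, then 24 h compound exposure, 30 °C humidified; medium: permissive synthetic complete medium with raffinose and galactose carbon sources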

[2] = Restrictive medium S. cerevisiae growth inhibition, OD615, pilot screen of yeast lifespan reduction project, restrictive growth control (AID 706;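 active = growth inhibition above a set limit, 3 SD over mean compound inhibition, in both replicates, cut at about 43% in these data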;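 note: modified DeaD lifespan yeast strain shifted to restrictive glucose medium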); details: OD615, 48 h, at 10 µM, active compounds read high
In short: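 material = engineered S. cerevisiae DeaD strain | medium = glucose-based CSMM-D restrictive medium | times = 4 h pre-incubation, 48 h exposure at 30 °C | technique = OD615 absorbance reading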

[3] = viability gain of MRP-1-high H69AR cells under doxorubicin, pilot screen, MRP-1 activator project, CellTiter-Glo, duplicate (AID 807;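 active = viability increase at or above a cutoff of the median across tested compounds plus 3 SD, cut at about 8.5% in these data, passing the limit was not always enough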;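 note: compound pretreatment 18-22 h then 72 h combined with doxorubicin; 0% = doxorubicin alone and 100% = vehicle without doxorubicin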); details: H69AR viability with doxorubicin, CellTiter-Glo luminescence; at 10 µM; active compounds read high
[4] = growth suppression of beta-catenin knockout HCT116, pilot screen, human colon tumor cells (AID 823); details: CellTiter-Glo, 60 h, at 10 µM, active compounds read low;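 note: 0% = wells killed by 20 µM Hyamine and 100% = untreated DMSO cell wells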
[5] = growth suppression of PTEN-deleted HCT116, pilot screen, cell-based, HCT116 clonal line, CellTiter-Glo (AID 824;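 active = viability at or below 27.92% in each of two runs, the all-compound median minus 4 SD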;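 note: 0% = 20 µM Hyamine control and 100% = vehicle cell control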); details: 60 h, at 10 µM, active compounds read low
[6] = inhibitors of the yeast RAM network, pilot screen, dse1pr::URA3 reporter, 5-FOA selection (AID 869;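 active = inhibition over a set limit, the all-compound mean plus 3 SD, in both replicate runs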;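 note: 0% = DMSO wells with no growth and 100% = 10 µM 1-NA-PP1 with full growth; RAM network block rescues cells from 5-FOA so hits raise OD615 growth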); details: S. cerevisiae dse1pr::URA3 5-FOA growth, OD615, 2 d; at 10 µM; active compounds read high; strain carries analog-sensitive mutant Cbk1 kinase
[7] = RAM signaling pathway blockade in yeast – S. cerevisiae, Pdr1DBD-CYC8 efflux-inhibited sensitized strain, primary screen (AID 1298;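 active = RAM network inhibition above 8.4% in each of two replicates, 3 SD over the compound average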;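 note: 0% = DMSO untreated cells without growth and 100% = 10 µM 1-NA-PP1 full growth; higher means more yeast growth rescued from 5-FOA killing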); details: S. cerevisiae cbk1-as DSE1-URA3 strain, 5-FOA growth OD615, 2 d; at 50 µM; active compounds read high

Compound | growth inhibition [1] [%] | growth inhibition [2] | viability increase [3] [%] | viability [4] [%] | viability [5] [%] | inhibition [6] [%] | RAM network inhibition [7] [%]
CC(=O)Oc1cc2c(C(=O)NCc3ccncc3)c(C)oc2c2ccccc12 | -15.1 | -16.8% | -3.14 | 90.9 | 95.8 | 0.64 | 8.02
CCCC(=O)Nc1nc2ccc(OCC)cc2s1 | -2.23 | -0.195% | 0.26 | 86.8 | 85.7 | 0.615 | 2.15
O=C(OCC(F)(F)C(F)F)c1ccccc1C(=O)Oc1ccc(F)cc1F | -2.13 | -13.3% | -3.1 | 99.1 | 96.1 | 1.86 | 3.89
NC(=O)CSc1nnc(-c2ccncc2)n1-c1ccc(Cl)cc1 | -5.39 | 0.11% | -1.78 | 97.7 | 94.1 | 0.785 | 1.57
O=C(c1cc2nc(-c3ccco3)cc(C(F)(F)F)n2n1)N1CCCCCC1 | -9.02 | -9.3% | -3.73 | 86.3 | 83.7 | 0.805 | 3.38
O=C(NCCc1ccc(Cl)cc1)C1CC(=O)N(C2CCCCC2)C1 (stereo unspecified) | -4.04 | -5.98% | -0.99 | 94.6 | 101 | 1.06 | 0.58
CC(=O)c1cccc(NC(=O)C2CCCC2)c1 | -9.02 | -23.5% | -0.26 | 102 | 95.4 | 1.08 | -2.18
Clc1ccc(CCNc2ncnc3nc[nH]c23)cc1 | 12.7 | 48.5% (active) | 0.89 | 74.7 | 77 | -0.895 | 2.97
CC(=O)c1ccc(NC(=O)CSc2nnc(Cn3c(=O)sc4ccccc43)n2C)cc1 | -0.18 | 14.4% | -1.49 | 100 | 101 | 0.83 | 3.42
CC(C)CC(NS(=O)(=O)c1ccc2c(c1)oc(=O)n2C)C(=O)NC1CCCc2ccccc21 (stereo unspecified) | 0.005 | -5.15% | -6.23 | 76.8 | 71.8 | 1.38 | 6.99
COc1ccccc1Cc1nc(-c2ccc(Br)o2)no1 | -0.335 | 6.17% | -3.52 | 97.4 | 85.8 | 2.08 | 5.63
COc1cccc(C(c2sc3ncnn3c2O)N2CCc3ccccc3C2)c1 (stereo unspecified) | -0.12 | 2.29% | 2.58 | 104 | 93.2 | 1.8 | 11.3
COc1ccc(C(C)=O)cc1CSc1nnc(C)s1 | -9.51 | -8.14% | -2.37 | 96.5 | 96.8 | -0.565 | 0.11
O=C1c2ccccc2-c2ncnc3c(N4CCOCC4)cc(N4CCOCC4)c1c23 | -12.8 | -3.37% | -7.53 | 79.2 | 80.9 | -0.74 | -1.52
COc1ccc(OC)c(NC(=O)C2CCCNC2=O)c1 (stereo unspecified) | -6.08 | -1.6% | -1.67 | 95.1 | 94.5 | 1.33 | 1.33
NC(=O)c1nc(C2CCCCC2)nc2c1[nH]c(=O)n2-c1ccc(F)cc1 | -13.1 | -17.8% | -3.71 | 87.4 | 86 | 1.69 | 5.24
Cc1ccc2cc(-c3noc(C4CCCCC4)n3)c(=O)[nH]c2c1 | -10.9 | -13% | -2.36 | 112 | 104 | 3.56 | 4.76

Compound | growth inhibition [1] [%] | growth inhibition [2] | viability increase [3] [%] | viability [4] [%] | viability [5] [%] | inhibition [6] [%] | RAM network inhibition [7] [%]
COc1ccccc1-c1nnc(SCC(=O)N2CCOCC2)o1 | -12.5 | 0.015% | -3.69 | 93.8 | 95.7 | 1.75 | 2.61
CCCc1nc(N)nc2c1C(=O)CC(C)(C)C2 | -15.1 | 3.37% | -1.08 | 89.4 | 87.6 | 1.54 | 0.27
CCCCC(CC)CNC(=O)c1[nH]c(C)c(C(C)=O)c1C (stereo unspecified) | 9.77 | -2.26% | -1.78 | 41.7 | 63.8 | 1.91 | 1.29
Cn1c(SCC(=O)Nc2cc(=O)n(C)c(=O)n2C)nnc1C12CC3CC(CC(C3)C1)C2 | 2.36 | 12.8% | -4.43 | 88.8 | 92.7 | 2.03 | 3.38
O=C(NCCc1csc(-c2cccnc2)n1)c1ccc(Br)o1 | 1.56 | 10.1% | -2.6 | 107 | 97.3 | 0 | 2.18
Cc1cccc(NS(=O)(=O)c2ccccc2)n1 | -4.51 | 11.2% | 2.49 | 106 | 104 | 0.75 | 0.26
CC(=O)NCC(=O)OCC(=O)c1ccc(C)c(C)c1 | -7.93 | -2.07% | -1.39 | 88.8 | 95.1 | 0.75 | -0.41
CCNc1nc(NCC)nc(-n2nc(C)cc2C)n1 | 4.27 | 4.28% | -0.22 | 100 | 103 | 0.2 | 0.75
Cc1occc1C(=O)NC(C)CCc1ccccc1 (stereo unspecified) | -7.82 | 2.38% | -0.95 | 91.8 | 94.1 | 3.1 | 0.62
COc1cccc(OCC(=O)N(Cc2nc(-c3ccc(Cl)cc3)no2)C(C)C)c1 | -4.67 | -2.81% | 2.88 | 91 | 89.7 | 3.32 | 3.59
COc1ccccc1NC(=O)C1=C(C)NC(=O)NC1c1ccc(C)cc1 (stereo unspecified) | -6.15 | -13.7% | -1.68 | 105 | 95.6 | 1.23 | -1.08
Cc1coc2c(C)c3oc(=O)c4c(c3cc12)CCCC4 | -10.3 | -13.6% | -5.04 | 81.3 | 59 | 2.46 | 5.02
CCCc1cc(C(=O)NCc2cccs2)no1 | -11.4 | 21.3% | -3.29 | 101 | 94.1 | 1.34 | 0.74
CCOc1ccc(-c2nc(CSCC(=O)N3CCN(C(=O)c4ccco4)CC3)c(C)o2)cc1 | -0.515 | 26% | -2.43 | 81.9 | 90.4 | 0.525 | 10.9
O=C(Cn1cc(C(=O)c2cccs2)c2ccccc21)NCc1ccc2c(c1)OCO2 | -5.79 | -15.1% | -2.32 | 94.6 | 86.4 | 1.08 | 2.74
CCOc1ccccc1NC(=O)CSc1nc2c(c(=O)n1C)SC(C)C2 (stereo unspecified) | -8.29 | -4.14% | -2.89 | 92.3 | 89.1 | 2 | 4.44
